# Calls of active or inactive are those of the source. The calls are words filed in the database; no cut-off is given here.
# Tests used:
# CCRF-CEM [1] = assay: Cytotoxicity against human CCRF-CEM cells after 72 hrs by XTT assay; assay type: functional, cell-based
# Summary of the method: (§1)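 Leukaemic CCRF-CEM cells and their taxol- and vinblastine-resistant sublines exposed for 72 h. XTT assay read at 450 and 630 nm after 6 h with phenazine methosulfate-XTT at 37 °C. IC50 obtained by the median-effect principle from six or seven concentrations, in duplicate or triplicate.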
# MX1 [2] = assay: Antitumor activity in human MX1 cells xenografted mouse assessed as complete tumor remission at 75 mg/kg, iv administered in Q2D x 8 schedule; assay type: functional, organism-based; set-up: dose 75 mg/kg
# MX1 [3] = assay: Cytotoxicity against human MX1 cells after 72 hrs by SRB assay; assay type: functional, cell-based; conditions: MX1, 72 h
# Summary of the method: (§2)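 Solid tumour cells (breast MX-1, colon HCT116) exposed for 72 h. Growth measured by SRB assay. IC50 obtained by median-effect plot from six or seven concentrations, in duplicate or triplicate.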
# CCRF-CEM [4] = assay: Selectivity ratio of IC50 for taxol-resistant human CCRF-CEM cells to IC50 for human CCRF-CEM cells; assay type: functional
# Summary of the method: (§3)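 Fold resistance: IC50 in the taxol- or vinblastine-resistant CCRF-CEM subline divided by the IC50 in parent CCRF-CEM.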
# Mus musculus [5] = assay: Toxicity against human MX1 cells xenografted mouse assessed as body weight loss at 75 mg/kg, iv administered in Q2D x 8 schedule; assay type: organism-based; set-up: dose 75 mg/kg, route intravenous; conditions: in vivo
# CCRF-CEM [6] = assay: Selectivity ratio of IC50 for vinblastine-resistant human CCRF-CEM cells to IC50 for human CCRF-CEM cells; assay type: functional; summary of the method: as §3
# CCRF-CEM [7] = assay: Cytotoxicity against vinblastine-resistant human CCRF-CEM cells after 72 hrs by XTT assay; assay type: functional, cell-based; summary of the method: as §1
# CCRF-CEM [8] = assay: Cytotoxicity against taxol-resistant human CCRF-CEM cells after 72 hrs by XTT assay; assay type: functional, cell-based; summary of the method: as §1
# HCT-116 = assay: Cytotoxicity against human HCT116 cells after 72 hrs by SRB assay; assay type: functional, cell-based; conditions: HCT-116, 72 h; summary of the method: as §2
# [9] = Stability in mouse assessed as half life; assay type: ADME, organism-based; conditions: in vivo
# MX1 [10] = assay: Antitumor activity in human MX1 cells xenografted mouse assessed as complete tumor remission at 50 mg/kg, iv administered in Q2D x 8 schedule; assay type: functional, organism-based; set-up: dose 50 mg/kg
# [11] = Chemical stability assessed as half life at 1 mg in DMSO/Tween 80/normal saline solution; assay type: physicochemical
# Summary of the method: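 1 mg of compound held in i.v. vehicle (DMSO/Tween 80/normal saline, 0.5:0.4:1.6 v/v/v). Degradation followed by silica TLC (CHCl3/MeOH 10:1) and confirmed by reversed-phase HPLC.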
# Mus musculus [12] = assay: Toxicity against human MX1 cells xenografted mouse assessed as body weight loss at 50 mg/kg, iv administered in Q2D x 8 schedule; assay type: organism-based; set-up: dose 50 mg/kg, route intravenous; conditions: in vivo
# Summary of the method: (§4)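 Nude nu/nu male mice (8 weeks or older, 22 g or more) carrying xenografts, given i.v. tail-vein injections in DMSO/Tween 80/saline vehicle, n = 3. Host toxicity taken as body weight change from the initial pretreatment weight, tracked through and after dosing.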
# MX1 [13] = assay: Antitumor activity in human MX1 cells xenografted mouse assessed as complete tumor suppression at 50 mg/kg, iv administered in Q2D x 8 schedule; assay type: functional, organism-based; set-up: dose 50 mg/kg
# Mus musculus [14] = assay: Toxicity against human MX1 cells xenografted mouse assessed as body weight loss at 30 mg/kg, iv administered in Q2D x 5 schedule; assay type: organism-based; set-up: dose 30 mg/kg, route intravenous; conditions: in vivo; summary of the method: as §4
# MX1 [15] = assay: Antitumor activity in human MX1 cells xenografted mouse assessed as complete tumor remission at 30 mg/kg, iv administered in Q2D x 5 schedule; assay type: functional, organism-based; set-up: dose 30 mg/kg
# [16] = Stability in rat plasma assessed as half life at 5 ug/mL by HPLC; assay type: ADME, cell-free
# Summary of the method: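 Rat plasma (100 µL, 5 µg/mL compound) deproteinised with acetonitrile (1:2), centrifuged at 10,000 g for 10 min and filtered. Analysed by HPLC on methanol:10 mM NaH2PO4 (60:40, pH 3.0) at 0.8 mL/min, UV 266 nm, quantified by peak area. Detection limit 20 ng/mL; n = 4.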
# Mus musculus [17] = assay: Toxicity against human U87 MG cells xenografted mouse assessed as body weight loss at 100 mg/kg, iv administered in Q2D x 5 schedule; assay type: organism-based, U-87MG ATCC; set-up: dose 100 mg/kg, route intravenous; conditions: in vivo; summary of the method: as §4
# NCI-H1299 [18] = assay: Induction of DNA interstrand cross linking in 20 Gy irradiated human H1299 cells at 10 uM after 1 hr by comet assay; assay type: functional
# Summary of the method: (§5)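 H1299 cells (2 × 10^5) plated and grown for 32 h at 37 °C in 5% CO2, then drug-treated for 1 h. Cells given 20 Gy irradiation and embedded in 1.2% low-melting agarose for a modified comet assay under subdued light. Tail moment scored in 100 cells. Cross-linking % = [1 − (TMdi−TMcu)/(TMci−TMcu)] × 100. Three experiments, mean ± SD.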
# MX1 [19] = assay: Antitumor activity in human MX1 cells xenografted mouse assessed as complete tumor remission at 100 mg/kg, iv administered in Q2D x 5 schedule; assay type: functional, organism-based; set-up: dose 100 mg/kg
# [20] = Cytotoxicity against human H1299 cells; assay type: functional, cell-based; conditions: NCI-H1299
# Mus musculus [21] = assay: Toxicity against human MX1 cells xenografted mouse assessed as body weight loss at 100 mg/kg, iv administered in Q2D x 5 schedule; assay type: organism-based; set-up: dose 100 mg/kg, route intravenous; conditions: in vivo; summary of the method: as §4
# U-87 MG = assay: Antitumor activity in human U87 MG cells xenografted mouse at 100 mg/kg, iv administered in Q2D x 5 schedule; assay type: functional, organism-based; set-up: dose 100 mg/kg; conditions: U-87MG ATCC
# NCI-H1299 [22] = assay: Induction of DNA interstrand cross linking in 20 Gy irradiated human H1299 cells at 200 uM after 1 hr by comet assay; assay type: functional; summary of the method: as §5
Compound,IC50 (CCRF-CEM [1]),IC50 (MX1 [3]),Ratio IC50 (CCRF-CEM [4]),Ratio IC50 (CCRF-CEM [6]),IC50 (CCRF-CEM [7]),IC50 (CCRF-CEM [8]),IC50 (HCT-116),further results
Cc1cc(NC(=O)Nc2ccc(N(CCCl)CCCl)cc2)cc(Nc2c3ccccc3nc3ccccc23)c1,141 nM,529 nM,2.72,4.2,593 nM,384 nM,816 nM,Activity (MX1 [2]): Active; Activity (Mus musculus [5]): 10%
Cc1ccc(Nc2c3ccccc3nc3ccccc23)cc1NC(=O)Nc1ccc(N(CCCl)CCCl)cc1,16.7 nM,584 nM,2.08,2,33.4 nM,34.7 nM,264 nM,
COc1cc(NC(=O)Nc2ccc(N(CCCl)CCCl)cc2)cc(Nc2c3ccccc3nc3c(C(=O)NCCN(C)C)cccc23)c1,13.2 nM,638 nM,2.29,72,951 nM,30.2 nM,110 nM,
OCc1cc(Nc2c3ccccc3nc3ccccc23)cc(OCCN(CCCl)CCCl)c1,3.33 nM,,0.96,3.84,12.8 nM,3.2 nM,6.5 nM,half-life [9]: < 0.0174 days
COc1ccc(NC(=O)Nc2ccc(N(CCCl)CCCl)cc2)cc1Nc1c2ccccc2nc2c(C)cccc12,29.7 nM,1810 nM,1.93,1.3,30.6 nM,57.4 nM,571 nM,
O=C(Nc1ccc(N(CCCl)CCCl)cc1)Nc1cc(CO)cc(Nc2c3ccccc3nc3ccccc23)c1,,369 nM,304,,,17200 nM,216 nM,Activity (MX1 [10]): inactive; half-life [11]: 55 days; Activity (Mus musculus [12]): 10%; Activity (MX1 [13]): Active
COc1cc(NC(=O)Nc2ccc(N(CCCl)CCCl)cc2)cc(Nc2c3ccccc3nc3c(C)cccc23)c1,29.6 nM,868 nM,1.68,1.46,43.3 nM,49.8 nM,242 nM,
COc1cc(NC(=O)Nc2ccc(N(CCCl)CCCl)cc2)cc(Nc2c3ccccc3nc3ccccc23)c1,37.5 nM,1110 nM,1.34,1.46,54.8 nM,50.4 nM,496 nM,
CC[C@]1(O)C[C@@H]2CN(CCc3c([nH]c4ccccc34)[C@@](C(=O)OC)(c3cc4c(cc3OC)N(C)[C@H]3[C@@](O)(C(=O)OC)[C@H](OC(C)=O)[C@]5(CC)C=CCN6CC[C@]43[C@@H]65)C2)C1 [VINBLASTINE],,2.9 nM,,,,,1.8 nM,
O=C(Nc1ccc(N(CCCl)CCCl)cc1)Nc1c2ccccc2nc2ccccc12,229 nM,810 nM,1.68,1.65,378 nM,385 nM,900 nM,
Cc1cccc2c(Nc3cc(CO)cc(NC(=O)Nc4ccc(N(CCCl)CCCl)cc4)c3)c3ccccc3nc12,31.1 nM,125 nM,12.7,57.5,1790 nM,394 nM,263 nM,Activity (Mus musculus [14]): 10%; half-life [11]: 59 days; Activity (MX1 [15]): Active
Cc1ccc(NC(=O)Nc2ccc(N(CCCl)CCCl)cc2)cc1Nc1c2cccc(C)c2nc2c(C(=O)NCCN(C)C)cccc12,11.9 nM,60.1 nM,14.7,25.4,303 nM,176 nM,60 nM,
COc1ccc(NC(=O)Nc2ccc(N(CCCl)CCCl)cc2)cc1Nc1c2ccccc2nc2ccccc12,44.2 nM,591 nM,1.33,1.24,54.8 nM,58.8 nM,188 nM,
Cc1ccc(NC(=O)Nc2ccc(N(CCCl)CCCl)cc2)cc1Nc1c2ccccc2nc2c(C)cccc12,11.4 nM,589 nM,2.02,2.15,24.5 nM,23 nM,158 nM,
COc1ccc(Nc2c3ccccc3nc3c(C)cccc23)cc1NC(=O)Nc1ccc(N(CCCl)CCCl)cc1,9.2 nM,367 nM,1.25,2.76,24.6 nM,11.5 nM,74.9 nM,
CC(=O)O[C@H]1C(=O)[C@@]2(C)[C@H]([C@H](OC(=O)c3ccccc3)[C@]3(O)C[C@H](OC(=O)[C@H](O)[C@@H](NC(=O)c4ccccc4)c4ccccc4)C(C)=C1C3(C)C)[C@]1(OC(C)=O)CO[C@@H]1C[C@@H]2O [PACLITAXEL],1.3 nM,35 nM,330,980,1270 nM,,1.3 nM,
COc1ccc(Nc2c3ccccc3nc3ccccc23)cc1NC(=O)Nc1ccc(N(CCCl)CCCl)cc1,7.7 nM,1200 nM,4.39,7.13,54.9 nM,33.8 nM,256 nM,
Cc1ccc(Nc2c3ccccc3nc3c(C)cccc23)cc1NC(=O)Nc1ccc(N(CCCl)CCCl)cc1,77.8 nM,240 nM,1.18,1.64,128 nM,91.8 nM,437 nM,half-life at 5 ug/mL [16]: 2.26 days; Activity (Mus musculus [17]): 15%; Activity (NCI-H1299 [18]): 39.2%; Activity (MX1 [19]): Active; IC50 [20]: 510 nM; Activity (Mus musculus [21]): 10%; half-life [11]: 55 days; Activity (U-87 MG): Active
N[C@@H](Cc1ccc(N(CCCl)CCCl)cc1)C(=O)O [MELPHALAN],,,,,,,,Activity (NCI-H1299 [22]): 47.3%

# Reference: ChEMBL document CHEMBL1150326 (Bioorg Med Chem, 2008)
